Measurements: ChEMBL document CHEMBL1136739, “Modes of methyleneoxy bridging and their effect on tetrahydronaphthalene lignan cytotoxicity” (2003)

Experiments:
[1] = test system: SF-539; experiment: Cytotoxicity against CNS SF-539 cell line; format: functional; details: Homo sapiens
Method in brief: (§1)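 Tested in the 60 human cancer cell line panel, after a preliminary one-dose screen in three cell lines. The value is the molar concentration giving 50% growth inhibition (GI50), reported as log GI50 for each cell line.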

[2] = test system: SNB-75; experiment: Cytotoxicity against prostate CNS SNB-75 cell line; format: functional; details: Homo sapiens; method in brief: as §1
[3] = test system: HCT-116; experiment: Cytotoxicity against colon HCT116 cell line; format: functional; details: Homo sapiens; method in brief: as §1
[4] = test system: Panel (Carcinoma cell lines); experiment: Mean graph midpoint for growth inhibition of all human cancer cell lines.; format: functional
Method in brief: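 Mean graph midpoint: the average GI50 (molar) over all human cancer cell lines successfully tested in the 60 cell line panel, expressed as log GI50.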

[5] = test system: SR; experiment: Cytotoxicity against leukemia SR cell line; format: functional; details: Homo sapiens; method in brief: as §1
[6] = test system: HOP-62; experiment: Cytotoxicity against lung HOP-62 cell line; format: functional; details: Homo sapiens; method in brief: as §1
[7] = test system: NCI-H322M; experiment: Cytotoxicity against lung […] cell line; format: functional; details: Homo sapiens; method in brief: as §1
[8] = test system: UACC-62; experiment: Cytotoxicity against melanoma UACC-62 cell line; format: functional; details: Homo sapiens; method in brief: as §1
[9] = test system: OVCAR-3; experiment: Cytotoxicity against ovarian OVCAR-3 cell line; format: functional; details: Homo sapiens; method in brief: as §1
[10] = test system: OVCAR-4; experiment: Cytotoxicity against […] OVCAR-4 cell line; format: functional; details: Homo sapiens; method in brief: as §1
[11] = test system: SN12C; experiment: Cytotoxicity against renal SN12C cell line; format: functional; details: Homo sapiens; method in brief: as §1
[12] = test system: DU-145; experiment: Cytotoxicity against prostate DU-145 cell line; format: functional; details: Homo sapiens; method in brief: as §1
[13] = test system: MDA-MB-435 (human); experiment: Cytotoxicity against breast MDA-MB-435 cell line
[14] = in the assay text read “CNS” for “prostate CNS”

| Compound | GI50 [1] | GI50 [2, 14] | GI50 [3] | GI50 [4] | GI50 [5] | GI50 [6] | GI50 [7] | GI50 [8] | GI50 [9] | GI50 [10] | GI50 [11] | GI50 [12] | GI50 [13] | GI50 [2] |
| --- | --- | --- | --- | --- | --- | --- | --- | --- | --- | --- | --- | --- | --- | --- |
| COc1cc2c(c(OC)c1OC)OC[C@H]1[C@H](CO)Cc3cc4c(cc3[C@@H]21)OCO4 | 20.9 µM | 42.7 µM | 30.2 µM | 30.9 µM | 5.13 µM | 52.5 µM | 47.9 µM | 25.7 µM | 25.1 µM | 39.8 µM | 44.7 µM | 37.2 µM | 19.1 µM |  |
| COc1cc([C@]23OC[C@H](Cc4cc5c(cc42)OCO5)[C@@H]3C)cc(OC)c1OC |  |  | 0.437 µM | 0.851 µM | 0.148 µM | 0.794 µM | 2.14 µM | 0.407 µM | 0.186 µM | 0.38 µM | 5.37 µM | 0.479 µM |  | 0.38 µM |
| COc1cc([C@]23OC[C@H](Cc4cc5c(cc42)OCO5)[C@@H]3COC(C)=O)cc(OC)c1OC | 1.74 µM | 2 µM | 2.34 µM | 3.89 µM | 0.759 µM | 4.27 µM | 4.37 µM | 2.95 µM | 2.14 µM | 4.27 µM | 5.01 µM | 4.57 µM | 0.468 µM |  |
| COc1cc2c(cc1OC)[C@@H]1OC[C@H]([C@@H]2c2cc(OC)c(OC)c(OC)c2)[C@@H]1CO |  |  |  | > 100 µM |  |  |  |  |  |  |  |  |  |  |
| COc1cc([C@@H]2c3cc4c(cc3[C@@H]3OC[C@H]2[C@@H]3CO)OCO4)cc(OC)c1OC | 15.5 µM |  | 29.5 µM | 23.4 µM |  | 19.1 µM |  | 26.9 µM | 14.5 µM |  | 31.6 µM | 39.8 µM | 3.89 µM |  |
| COc1ccc([C@]23OC[C@H](Cc4cc(OC)c(OC)cc42)[C@@H]3C)cc1OC | 1.95 µM |  | 2.75 µM | 3.8 µM |  | 2.4 µM |  | 6.92 µM | 2.4 µM |  | 12 µM | 3.89 µM |  |  |
| COc1ccc(C23OCC24C2COC(c5cc(OC)c(OC)cc53)C24)cc1OC (stereo not given) | > 100 µM |  | > 100 µM | > 100 µM |  | > 100 µM |  | > 100 µM | > 100 µM |  |  | > 100 µM | > 100 µM |  |
| COc1cc2c(cc1OC)[C@H]1c3cc(OC)c(OC)c(OC)c3OC[C@H]1[C@H](CO)C2 | 24.5 µM | 3.63 µM | 22.4 µM | 20 µM | 18.2 µM | 60.3 µM | 8.71 µM | 20 µM | 15.1 µM | 1.95 µM | 25.1 µM | 22.9 µM | 18.2 µM |  |
| COc1cc2c(cc1OC)C1(c3cc(OC)c(OC)c(OC)c3)OCC13C1COC2C13 (stereo not given) | 31.6 µM |  | 28.2 µM | 41.7 µM |  | 70.8 µM |  | 69.2 µM | 30.2 µM |  | 34.7 µM | 29.5 µM | 19.5 µM |  |
